Assay results taken from ChEMBL document CHEMBL1141449, “Diterpenes, sesquiterpenes, and a C15-acetogenin from the marine red alga Laurencia mariannensis” (2007).
Active and inactive are the calls of the source. The calls are words filed in the database; no cut-off is given here.

Columns and labels:
Candida albicans = assay: Antifungal activity against Candida albicans by standard agar diffusion test; format: functional, organism-based
Summary of the method: (§1)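 Agar diffusion assay following a cited standard method. Read-out is the diameter of the growth-inhibition zone, in mm.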

Aspergillus niger = assay: Antifungal activity against Aspergillus niger by standard agar diffusion test; format: functional, organism-based; summary of the method: as §1
Escherichia coli = assay: Antibacterial activity against Escherichia coli by standard agar diffusion test; format: functional; summary of the method: as §1
Staphylococcus aureus = assay: Antibacterial activity against Staphylococcus aureus by standard agar diffusion test; format: functional; summary of the method: as §1

Row | Compound | Activity (Candida albicans) | Activity (Aspergillus niger) | inhibition zone (IZ) (Escherichia coli) [mm] | inhibition zone (IZ) (Staphylococcus aureus) [mm]
1 | CC/C(Br)=C/C=C\C1=C(Br)[C@H]2O[C@H](C=C=CBr)C[C@H]2O1 [LAURENMARIALLENE] | inactive | inactive | 7 | –
2 | C=C[C@]1(C)CC[C@H]2C(C)=CC[C@@H](C)[C@]2(C)O1 | inactive | inactive | – | –
3 | C=C1CC[C@H](Br)C(C)(C)[C@]12CC[C@@]1(C)[C@H](C2)[C@](C)(O)[C@H](O)C[C@@H]1Br | inactive | inactive | 6.5 | 6.5
4 | C=C1CC[C@H](Br)C(C)(C)[C@@]12CCC(C)=C(Cl)C2 | inactive | inactive | – | –
